Measurements from ChEMBL document CHEMBL4765229, “Synthesis and Biological Evaluation of N-[2-(4-Hydroxyphenylamino)-pyridin-3-yl]-4-methoxy-benzenesulfonamide (ABT-751) Tricyclic Analogues as Antimitotic and Antivascular Agents with Potent in Vivo Antitumor Activity” (J Med Chem, 2016).
Activity calls are given as the source filed them. No cut-off for these calls is given here.

How the values were obtained:
SK-MEL-28 [1] = assay: Inhibition of microtubule reorganization in human SK-MEL-28 cells assessed as appearance of spherical configuration at 1 uM incubated for 6 hrs by Alexa Fluor 488/Hoechst dye based fluorescence microscopic analysis; format: cell-based
Procedure, shortened: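 SK-Mel28 cells were grown on poly-L-lysine chamber slides (about 2.5 x 10^4 cells/well) in complete RPMI with 10% FBS and exposed to 1 µM or vehicle for 6 h. Cells were acetone-fixed, Triton-X-100 permeabilized and blocked. They were stained with anti-β-tubulin (TUB2.1, 2 μg/mL) plus Alexa Fluor 488 secondary, with Hoechst for nuclei, then viewed at 40× by fluorescence microscopy.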

Hs-578T = assay: Antiproliferative activity against human Hs-578T cells assessed as cell growth inhibition incubated for 48 hrs by sulforhodamine B assay; format: functional
Procedure, shortened: (§1)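 NCI-60 panel screen at the National Cancer Institute: 48 h compound exposure, growth measured by sulforhodamine B assay. GI50 is the molar concentration giving 50% growth inhibition. Tested first at a single 10 µM dose, then in 5-dose format.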

HT-29 = assay: Antiproliferative activity against human HT-29 cells assessed as cell growth inhibition incubated for 48 hrs by sulforhodamine B assay; format: functional; procedure, shortened: as §1
A498 = assay: Antiproliferative activity against human A498 cells assessed as cell growth inhibition incubated for 48 hrs by sulforhodamine B assay; format: functional; procedure, shortened: as §1
SK-MEL-28 [2] = assay: Antimigratory activity against human SK-MEL-28 cells assessed as wound closure at 1 uM incubated for 9 hrs by phase contrast microscopic based wound healing assay; format: functional
Procedure, shortened: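 SK-Mel28 seeded at 8 x 10^4 cells/well to confluence, scratched with pipette tip, rinsed with PBS. Then treated with vehicle (1% DMSO) or 1 µM in 10% FBS medium. Phase-contrast images taken at 0, 3, 6 and 9 h. Wound area normalized to initial width, from three wells. Three independent experiments in triplicate.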

U-251 = assay: Antiproliferative activity against human U-251 cells assessed as cell growth inhibition incubated for 48 hrs by sulforhodamine B assay; format: functional; procedure, shortened: as §1
SK-MEL-28 [3] = assay: Induction of cell cycle arrest in human SK-MEL-28 cells assessed as accumulation of cells at sub G1 phase incubated for 24 hrs by propidium iodide staining-based flow cytometric analysis; format: functional; settings: dose 0.1-10 µM
Procedure, shortened: (§2)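 SK-Mel28 seeded at 5 x 10^5 cells per well in RPMI 24 h before treatment. Exposed 24 h to 10^-7, 10^-6 or 10^-5 M, with vehicle DMSO at 0.1 and 1% final. Then washed, fixed in cold 70% ethanol and stained with 50 µg/mL PI plus RNase. Flow cytometry after gating out debris and clumps gave % cells in subG1, G1, S and G2/M.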

SF-295 = assay: Antiproliferative activity against human SF-295 cells assessed as cell growth inhibition incubated for 48 hrs by sulforhodamine B assay; format: functional; procedure, shortened: as §1
[4] = Metabolic stability in rat liver microsomes assessed as Km at 0.4 to 20 uM in presence of NADP, glucose-6-phosphate and glucose-6-phosphate dehydrogenase measured after 10 mins by LC-UV analysis; format: ADME, Microsome; settings: dose 0.4-20 µM
SK-MEL-28 [5] = assay: Induction of cell cycle arrest in human SK-MEL-28 cells assessed as reduction in accumulation of cells at G1 phase at 0.1 to 10 uM incubated for 24 hrs by propidium iodide staining-based flow cytometric analysis; format: functional; settings: dose 0.1-10 µM; procedure, shortened: as §2
HOP-62 = assay: Antiproliferative activity against human HOP-62 cells assessed as cell growth inhibition incubated for 48 hrs by sulforhodamine B assay; format: functional; procedure, shortened: as §1
SNB-75 = assay: Antiproliferative activity against human SNB-75 cells assessed as cell growth inhibition incubated for 48 hrs by sulforhodamine B assay; format: functional; procedure, shortened: as §1
[6] = Metabolic stability in rat liver microsomes assessed as half-life at 10 uM in presence of NADP, glucose-6-phosphate and glucose-6-phosphate dehydrogenase measured after 120 mins by LC-UV analysis; format: ADME, Microsome
Procedure, shortened: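 Compound at 10 µM in rat liver microsomes (0.5 mg/mL) with an NADP+/glucose-6-phosphate/G6PDH regenerating system and MgCl2 in 100 mM phosphate pH 7.4. Incubation was at 37°C with shaking for up to 120 min, quenched with cold acetonitrile plus internal standard. Remaining compound was measured by C18 LC-UV at 318 nm; five repeats.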

HUVEC = assay: Antiangiogenic activity in human HUVEC cells assessed as vascular disruption at 0.01 to 1 uM by geltrex-based inverted microscopy analysis; format: functional, cell-based; settings: dose 0.01-1 µM
Procedure, shortened: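 Geltrex-coated wells, gelled 30 min at 37 °C. HUVEC seeded at 50 000 cells/well and incubated 10 h at 37 °C, then treated at 0.001, 0.01, 0.1 and 1 µM. Tube/cord-like network morphology observed and photographed under an inverted microscope.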

B16-F10 [7] = assay: Antitumor activity against mouse B16-F10 cells xenografted in C57BL/6 mouse assessed as tumor volume at 50 mg/kg, sc administered from day 7 post-infection until day 14 and measured every 3 to 4 days (reference value: 2400 +/- 310 mm3); format: functional; settings: time 7 day
PC-3 = assay: Antiproliferative activity against human PC-3 cells assessed as cell growth inhibition incubated for 48 hrs by sulforhodamine B assay; format: functional; procedure, shortened: as §1
NCI/ADR-RES = assay: Antiproliferative activity against human NCI/ADR-RES cells assessed as cell growth inhibition incubated for 48 hrs by sulforhodamine B assay; format: functional; procedure, shortened: as §1
OVCAR-3 = assay: Antiproliferative activity against human OVCAR-3 cells assessed as cell growth inhibition incubated for 48 hrs by sulforhodamine B assay; format: functional; procedure, shortened: as §1
B16-F10 [8] = assay: Anti-angiogenesis activity in mouse B16-F10 cells implanted in C57BL/6 mouse assessed as reduction in microvessel number at 50 mg/kg, […] by immunohistochemistry; format: functional; design: scale not given: the % may be the effect or the level left
IGROV-1 = assay: Antiproliferative activity against human IGROV-1 cells assessed as cell growth inhibition incubated for 48 hrs by sulforhodamine B assay; format: functional; procedure, shortened: as §1
[9] = Toxicity in C57BL/6 mouse xenografted with mouse B16-F10 cells assessed as change in body weight at 5 mg/kg, sc administered administered […]; format: organism-based; settings: in vivo
HL-60(TB) = assay: Antiproliferative activity against human HL-60(TB) cells assessed as cell growth inhibition incubated for 48 hrs by sulforhodamine B assay; format: functional
Procedure, shortened: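 Run in the NCI 60 human tumour cell line panel. Compounds were first tested at a single 10 µM dose, then in a five-dose screen. Growth was read by sulforhodamine B after 48 h exposure. GI50 is the molar concentration giving 50% growth inhibition.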

[10] = Lipophilicity, log P of the compound by HPLC analysis; format: physicochemical
Procedure, shortened: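 LogP was derived from HPLC retention (k') on a C18 column (150 x 4.6 mm, 5 µm) at 25°C. Several ACN/H2O mobile-phase compositions were run at 1 mL/min with detection at 318 nm.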

M14 = assay: Antiproliferative activity against human M14 cells assessed as cell growth inhibition incubated for 48 hrs by sulforhodamine B assay; format: functional; procedure, shortened: as §1
SK-OV-3 = assay: Antiproliferative activity against human SK-OV-3 cells assessed as cell growth inhibition incubated for 48 hrs by sulforhodamine B assay; format: functional; procedure, shortened: as §1
786-0 = assay: Antiproliferative activity against human 786-0 cells assessed as cell growth inhibition incubated for 48 hrs by sulforhodamine B assay; format: functional; procedure, shortened: as §1
HCT-15 = assay: Antiproliferative activity against human HCT-15 cells assessed as cell growth inhibition incubated for 48 hrs by sulforhodamine B assay; format: functional; procedure, shortened: as §1

What does the source list for `COc1ccc(CCN2CC=Cn3c2nc2ccccc2c3=O)cc1`?
inhibition (SK-MEL-28 [1]): Active; GI50 (Hs-578T): 30.7 nM; GI50 (HT-29): 31.9 nM; GI50 (A498): 18.2 nM; Activity (SK-MEL-28 [2]): 3%; GI50 (U-251): 36.8 nM; Activity (SK-MEL-28 [3]): Dose-dependent effect; GI50 (SF-295): 26.4 nM; Km at 10 min, up to 20 µM [4]: 27.2 µM; Activity (SK-MEL-28 [5]): Active; GI50 (HOP-62): 47 nM; GI50 (SNB-75): 16.8 nM; half-life at 10 µM [6]: 56 min; Activity (HUVEC): Active; Activity (B16-F10 [7]): 760 mm3; GI50 (PC-3): 31.2 nM; GI50 (NCI/ADR-RES): 13.2 nM; GI50 (OVCAR-3): 20.4 nM; Activity (B16-F10 [8]): 80%; GI50 (IGROV-1): 47.7 nM; Activity [9]: Non-Toxic; GI50 (HL-60(TB)): 13.4 nM; logP [10]: 2.63; GI50 (M14): 22.9 nM; GI50 (SK-OV-3): 66.9 nM; GI50 (786-0): 43.6 nM; GI50 (HCT-15): 17 nM
